Experimental data published in ChEMBL document CHEMBL4513216, “Probing the Open Global Health Chemical Diversity Library for Multistage-Active Starting Points for Next-Generation Antimalarials” (ACS Infect Dis, 2020).

Test: Toxicity liver stage against HepG2, at 10uM
Type: cell-based
Parameters: test concentration 10 uM, cell line HepG2-A16-CD81EGFP
Conditions: human, HepG2-A16-CD81EGFP cells; read-out: INHIBITION
Procedure, shortened: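 Uninfected HepG2-A16-CD81EGFP cells, 3 × 10^3 per well, 1536-well, plated on prespotted compound at 10 μM final, parasite-free screening media added to match infected plates; puromycin 10 μM positive, DMSO 0.5% negative; run in parallel with 48 h PbLuc assay at 37 °C, 5% CO2; viability by CellTiter-Glo luminescence, normalized to controls.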

SMILES | cytotoxicity at 10 µM
Cc1ncc(S(C)(=O)=O)c(N2CCCCCC2)n1 | -0.972%
CC(=O)N1[C@H](CN(C)C)C[C@@H]2CN(C(=O)c3ccno3)CC[C@@H]21 | 4.35%
CC(C)Oc1cc(N2CCC(N3CCC(O)CC3)CC2)nc(N)n1 | -12.2%
Cc1noc(C)c1-c1n[nH]c2c1CN(S(=O)(=O)c1cccnc1)CC2 | -11%
c1ccc(OCCNCc2cccs2)nc1 | -3.26%
O=C1CCSCC(C(=O)N2CCOCC2)N1 (stereo not given) | -11.3%
Cc1nc(NC2CCCC2)cc(C2CCN2c2ncccn2)n1 (stereo not given) | -0.943%
Cc1noc(-c2cccnc2N2CCN(c3cnn(C)c3)CC2)n1 | 1.12%
Cc1cc(C)cc(C2(C(=O)NCC(C)CN3CCCC3=O)CC2)c1 (stereo not given) | 1.42%
CC(C)n1cnc2c1C(C(=O)NCCC#N)N(Cc1ccccc1)CC2 (stereo not given) | -7.2%
Cc1cc(=O)c(C(=O)N2CCC(C(O)Cc3ccccc3)CC2)c(C)[nH]1 (stereo not given) | 12.2%
Cn1cc(CN2CC[C@@H](O)[C@@H]2Cc2ccccc2)cn1 | -71.2%
O=C(C1=CCCC1)N1CCC2(CC1)CC(Oc1cccnc1)CO2 (stereo not given) | -1.58%
CCn1ccnc1CNc1nccc(-c2c(C)nn(C)c2C)n1 | -0.0793%
CNC(=O)CCN1CCN(C(C)c2ccc(Cl)cc2)CC1 (stereo not given) | -0.82%
CCS(=O)(=O)NCCNC(=O)c1cc(Cl)c2c(c1)OCCCO2 | 5.98%
CC(=O)N1CCC(C)(c2cc[nH]n2)CC1 | -4.07%
CCc1nnsc1C(=O)NC1CCN(c2ccccn2)CC1 | -2.49%
Fc1ccccc1CN1C[C@@H](OCc2ccncc2)[C@H]2OCCC[C@H]21 | -4.81%
CN1CC(=O)N(c2cccc(F)c2)CC12CCN(Cc1cncn1C)C2 (stereo not given) | -0.791%
CC(C)(C)c1nc(CNC2CCN(S(C)(=O)=O)CC2)cs1 | -2.34%
Cc1cc(C)n(-c2cncc(N3CCN(C(=O)CN(C)C)CC3)n2)n1 | -2.09%

SMILES | cytotoxicity at 10 µM
COc1ccc(CN2CCO[C@H]3CN(C4CCCC4)CC[C@H]3C2=O)cc1 | -138%
O=C(C1CC(c2ccccc2)=NO1)N1CCCCc2ccccc21 (stereo not given) | 3.17%
Cn1ncc2c(N3CC[C@H](O)C3)nc(-c3ccncc3)nc21 | 4.63%
CS(=O)(=O)NCc1cc(-c2cc(F)cc(F)c2)nc(N2CCCC2)n1 | -1.53%
COCCCN1Cc2cccc(NC(=O)c3cc(F)ccc3F)c2C1 | -1.74%
CCc1nc(N2CCC3(CCC(=O)N(CCCO)C3)CC2)no1 | 0.814%
COc1cccc2cc(CNCc3ccnc(N4CCOCC4)c3)oc12 | -8.55%
O=C(C1CC(F)(F)C1)N1C[C@@H]2CN(CC3CC3)CCO[C@@H]2C1 | -0.336%
CC(C)S(=O)(=O)CCN1CCc2c(ncn2C2CC2)C1 | -13.9%
FC(F)C(F)(F)COCc1ncnn1-c1ccc2c(c1)OCO2 | -2.82%
CN(CCc1ccncc1)C(=O)C1CSCN1C(=O)C(C)(C)C (stereo not given) | -8.2%
O=C(Cn1cccn1)Nc1ccc(N2CCOCC2)cc1 | -2.51%
CC(C)NC(=O)c1cc2c(nc1N(C)C)CCN(S(=O)(=O)C1CC1)CC2 | -149%
O=C(c1ccnnc1)N1C[C@@H](OCC2CCCC2)[C@H]2OCCC[C@H]21 | -11.8%
COCCO[C@H]1CCN(Cc2cnn(C)c2)[C@H]1Cc1cccnc1 | 0.793%
Cn1ccnc1CN1CCN(CC(O)c2ccc(F)cc2)CC1 (stereo not given) | -21.8%
COc1ccc2c(c1)c(-c1nc(N(C)C)ncc1CN)cn2C | 7.43%
NC(=O)c1cccnc1N1CCN(c2ncnc3c2CCNC3)CC1 | -3.03%
Cc1noc(C)c1CN1C[C@H](OCC(=O)N(C)C)[C@H]2OCCC[C@H]21 | 8.34%
CC(c1nc(C(C)(C)C)no1)S(=O)(=O)CC(=O)N(C)C (stereo not given) | -0.0515%
Cc1cccc(C2CCCCCN2Cc2cn(C)nc2C)c1 (stereo not given) | -1.17%
NC(=O)c1c[nH]nc1NC(=O)c1ccc(Cl)cc1 | 3.19%

SMILES | cytotoxicity at 10 µM
COC(=O)c1sccc1CN1CCN(C(=O)c2ccc(C)o2)CC1 | 2.37%
Cc1cccc(NC(=O)N2Cc3c(CN(C)C)nn(C)c3C2)c1 | 7.77%
Cc1ccc(C(=O)N2CCCC(c3cc(C(F)(F)F)[nH]n3)C2)o1 (stereo not given) | 5.77%
c1cnc(-c2nc(CN3CCCC3Cn3cncn3)cs2)nc1 (stereo not given) | -9.77%
Cc1cnn(C2CN(CC(=O)NCCOc3ccccc3)C2)c1 | -16.7%
OCCN1CCOC2(CCCN(c3cccc(F)c3)C2)C1 (stereo not given) | 2.01%
COc1ccc(CN(C)C(=O)CN2CC(n3cccn3)C2)cc1F | -0.717%
COc1ccc(NC(=O)CCC2CCCN(Cc3ncon3)C2)c(C)c1 (stereo not given) | 0.523%
CCn1cnnc1CNC(=O)c1ccc(Cl)cc1F | -0.457%
O=C(N[C@@H]1CCN(C(=O)C2CCOCC2)C[C@H]1O)c1ccccn1 | -2.88%
Cc1nc2c(N(C)Cc3ccnn3C)nc(N)nc2n1C | -7.42%
CCCS(=O)(=O)N1CCOC2(CCCN(c3ccc(C)nn3)C2)C1 (stereo not given) | 2.08%
CCn1ccnc1CN1CCN(CCOc2cccc(C#N)c2)CC1 | -6.95%
C[C@H](NC(=O)N1CCC(Cc2ccccc2)CC1)C(=O)O | -1.65%
CCCOCC1CCN(C(=O)c2cnc(-c3csc(C)n3)nc2O)C1 (stereo not given) | 5.25%
COc1cccc2c1OCC(CNC(=O)Cc1cnccn1)C2 (stereo not given) | -145%
Cc1ccc(N(C)[C@@H]2CC[C@@H]3CN(C(=O)CC4CCOCC4)C[C@@H]32)nn1 | -1.79%
Cc1ccsc1[C@@H]1CCN(C(=O)c2cc3ccccc3[nH]2)C[C@H]1O | 29%
CCOCCCNC(=O)NC(C)c1ccc(-n2cncn2)cc1 (stereo not given) | 3.31%
CN(Cc1ccccc1CN1CCCC1)C(=O)c1c(O)cccc1O | -5.84%
O=C(Cn1cccn1)N1CCC(Oc2ccc(C(F)(F)F)cn2)CC1 | 8.77%
Cc1cc(NC(=O)c2ccc(F)cc2Br)n(C)n1 | -3.12%

SMILES | cytotoxicity at 10 µM
Cc1c(C(=O)OCC2CC(=O)N(c3ccccc3)C2)cnn1C(C)C (stereo not given) | -3.52%
Cc1cc(C(=O)NCC2CCS(=O)(=O)C2)ccc1NC(=O)c1ccco1 (stereo not given) | 19%
COCc1nc(C2CC2)nn1-c1cc(Cl)ccc1OC | -10.2%
Cc1c(Br)cccc1C(=O)Nc1cc(C(N)=O)n(C)c1 | 0.71%
CCN(CC)C(=O)c1cc(C2(C)CCN(C(C)=O)CC2)nc(C)n1 | 5.27%
Cc1c(-c2ccccc2)ncn1CCCNc1cccnc1 | 2.06%
Cc1cc(COc2ccc(OC3CCCCNC3=O)cc2)on1 (stereo not given) | 13.4%
c1ccc(CO[C@@H]2CO[C@@]3(CCN(Cc4ccccn4)C3)C2)nc1 | -9.62%
COc1c(CNCc2ccnc(N(C)C)c2)c(C(C)C)nn1C | -6.3%
COCC1CN(Cc2ccc(F)cc2)Cc2nn(C)cc21 (stereo not given) | -81.4%
Cc1cc(-c2cnc(NC3CC3)nc2-c2ccoc2)on1 | -25.6%
Cn1cc(NS(=O)(=O)c2ccc(OC(F)(F)F)cc2)ccc1=O | 33.4%
O=C(NCCc1ccsc1)c1ccoc1 | -3.3%
CC(=O)N(Cc1ncc(C)o1)C1CCN(Cc2cccnc2)C1 (stereo not given) | 15.3%
CCN(CC)CCNCc1cc(O)c2cc(C)ccc2n1 | 0.749%
Cn1cnnc1Sc1ccc(NC(=O)C2CC2)cc1Cl | 0.118%
Cc1cc(C)n(CCCN(C)C(=O)[C@H]2CCCO2)n1 | -13.2%
Cc1nn(C)c2c(NCc3ccncc3)nc(C3CC3)nc12 | -4.17%
COc1ccc2c(c1)nc1n2[C@@H](CNC(=O)c2ccccn2)COC1 | -3.03%
Cc1ccc(NCc2cnc3n2CCN(c2ncccn2)CC3)nn1 | 7.31%
CCOCc1ncn2c1CN(S(=O)(=O)c1cccs1)CC2 | 0.719%
CC(CNC(=O)CCc1ccccn1)c1ccsc1 (stereo not given) | -3.3%

SMILES | cytotoxicity at 10 µM
CN(C)C(CNC(=O)c1ncoc1-c1ccccc1)c1ccsc1 (stereo not given) | -0.303%
Cc1ccc(C)c(OCC(=O)NC2CCN(c3ccccn3)CC2)c1 | -3.42%
CC(C)CN1CCN(C(=O)c2ccn(C)c(=O)c2)CC1 | -17.2%
O=C(c1cocn1)N1CCC2(CC1)CC(Oc1ccccn1)CO2 (stereo not given) | 9.34%
COc1cc2c(nn1)CCN(Cc1ncc(C(C)(C)C)o1)C2 | -6.44%
CCS(=O)(=O)CCNC(=O)[C@@]12CNC[C@@H]1CN(C1CCCC1)C2 | -20.3%
O=C(c1cc2cc(F)ccc2[nH]1)N1CCCCC1Cn1cccn1 (stereo not given) | -8.91%
CCNC(=O)N1CCCC(c2noc(CC)n2)C1 (stereo not given) | -2.45%
N#Cc1ccccc1C(=O)N1CCC2(CC(=O)NC2=O)C1 (stereo not given) | -19.6%
O=C(c1ccnnc1)N1CCN2C[C@H](OCc3ccccn3)C[C@H]2C1 | -77.2%
COc1cccc2c1OCC(C(=O)N1CCC(N3CCOC3=O)CC1)C2 (stereo not given) | -19.7%
Cn1ccnc1C1CCN(S(=O)(=O)c2ccc3c(c2)OCCO3)CC1 | -13.5%
Cc1cc(Cl)c(C)c(S(=O)(=O)N2CCN(Cc3ccncc3)CC2)c1Cl | 1.76%
CCN(Cc1ccncc1)C(=O)c1cn(CCC2CCCCC2)nn1 | 10.5%
CCC(C)N1Cc2c(C(=O)N3CCOCC3)nn(C)c2C1 (stereo not given) | -95.9%
CN1CCN(CCO)C(=O)C12CCN(c1nccs1)CC2 | 3.88%
c1cncc(CNCc2cccs2)c1 | 10.1%
Cc1nn(C)c(C)c1NC(=O)CCn1ncc2ccccc21 | 10.8%
Cn1cccc1C(=O)N1CCn2cc(CN3CCCC3)nc2C1 | -72.3%
c1cncc(CN2CCCCC2c2ccc(Nc3cnccn3)nc2)c1 (stereo not given) | 4.41%
CC(C)C1SCC(=O)Nc2c1c(O)nn2C1CCCC1 (stereo not given) | 1.4%
O=C(NCc1ccc2c(c1)OCO2)c1ccc(N2CCCCCC2)nc1 | -6.78%
